Experimental data published in ChEMBL document CHEMBL1129639, “Synthesis and cardiotonic activity of novel pyrimidine derivatives: crystallographic and quantum chemical studies” (J Med Chem, 1996).

How the values were obtained:
Cavia porcellus [1] = species: Cavia porcellus; assay: Compound was evaluated for its effect on the frequency rate of spontaneously beating atria from Reserpine-treated guinea pigs as percentage variation from the control at concentration of 3 x 10E-6 M; assay type: functional
Outline: (§1)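 Atria from reserpine-treated guinea pigs (reserpine 2 mg/kg ip, 48 and 24 h before death; only tyramine-unresponsive preparations used). Bath solution at 29 °C, gassed 95% O2/5% CO2, pH 7.5, resting tension […]. After 90 min equilibration, compound added cumulatively, 5 min per concentration. Isometric developed-tension amplitude or beating rate given as % variation from untreated control. Mean ± SEM, 6-10 assays.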

Cavia porcellus [2] = species: Cavia porcellus; assay: Effect on the contractile force of spontaneously beating atria from Reserpine-treated guinea pigs as percentage variation from the control at concentration of 10E-6 M; assay type: functional; outline: as §1
Cavia porcellus [3] = species: Cavia porcellus; assay: Effect on the contractile force of spontaneously beating atria from Reserpine-treated guinea pigs as percentage variation from the control at concentration of 3 x 10E-6 M; assay type: functional; outline: as §1
Cavia porcellus [4] = species: Cavia porcellus; assay: Compound was evaluated for its effect on the frequency rate of spontaneously beating atria from Reserpine-treated guinea pigs as percentage variation from the control at concentration of 3 x 10E-4 M; assay type: functional; outline: as §1
Cavia porcellus [5] = species: Cavia porcellus; assay: (§2) Compound was evaluated for its effect on the frequency rate of spontaneously beating atria from Reserpine-treated guinea pigs as percentage variation from the control at concentration of 3 x 10E-5 M; assay type: functional, guinea pig; outline: as §1
Cavia porcellus [6] = species: Cavia porcellus; assay: Effect on the contractile force of spontaneously beating atria from Reserpine treated guinea pigs as percentage variation from the control at concentration of 10E-4 M; assay type: functional; outline: as §1
Cavia porcellus [7] = species: Cavia porcellus; assay: Effect on the frequency rate of spontaneously beating atria from Reserpine-treated guinea pigs as percentage variation from the control at concentration of 10E-3 M; assay type: functional; outline: as §1
Cavia porcellus [8] = species: Cavia porcellus; assay: Effect on the frequency rate of spontaneously beating atria from Reserpine-treated guinea pigs as percentage variation from the control at concentration of 10E-4 M; assay type: functional; outline: as §1
Cavia porcellus [9] = species: Cavia porcellus; assay: Effect on the contractile force of spontaneously beating atria from Reserpine-treated guinea pigs as percentage variation from the control at concentration of 10E-3 M; assay type: functional; outline: as §1
Cavia porcellus [10] = species: Cavia porcellus; assay: Effect on the contractile force of spontaneously beating atria from Reserpine-treated guinea pigs as percentage variation from the control at concentration of 10E-5 M; assay type: functional; outline: as §1
Cavia porcellus [11] = species: Cavia porcellus; assay: Effect on the frequency rate of spontaneously beating atria from Reserpine-treated guinea pigs as percentage variation from the control at concentration of 10E-5 M; assay type: functional; outline: as §1
Cavia porcellus [12] = species: Cavia porcellus; assay: Effect on the frequency rate of spontaneously beating atria from Reserpine-treated guinea pigs as percentage variation from the control at concentration of 10E-6 M; assay type: functional; outline: as §1
Cavia porcellus [13] = species: Cavia porcellus; assay: Effect on the contractile force of spontaneously beating atria from Reserpine-treated guinea pigs as percentage variation from the control at concentration of 3 x 10E-5 M; assay type: functional; outline: as §1
Cavia porcellus [14] = species: Cavia porcellus; assay: Effect on the contractile force of spontaneously beating atria from Reserpine-treated guinea pigs as percentage variation from the control at concentration of 3 x 10E-4 M; assay type: functional; outline: as §1
Cavia porcellus [15] = species: Cavia porcellus; assay: Ionotropic Response to 8-Phenyltheophylline (3 x 10E-6 M) in Electrically driven Left atrium from Resperpine-Treated Guinea pigs at the concentration of 10E-4 M; assay type: functional, Cardiac atrium
Outline: (§3)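 Guinea pigs pretreated with reserpine (2 mg/kg ip) 48 and 24 h before sacrifice; atria unresponsive to tyramine (2 µg/mL) used. Left atrium electrically driven, in oxygenated salt solution (95% O2/5% CO2, pH 7.5, 29 °C), resting tension […], isometric developed tension. 90 min equilibration; test agent present while cumulative 8-phenyltheophylline curves run, 5 min per concentration; % variation from control; mean ± SEM, four assays.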

Cavia porcellus [16] = species: Cavia porcellus; assay: Inotropic effect in electrically driven left atrium from reserpine-treated guinea pigs at concentration of 10E-5 M; assay type: functional, Cardiac atrium
Outline: (§4)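 Electrically driven left atrium from reserpine-treated guinea pigs (tyramine-unresponsive), 29 °C, pH 7.5, resting tension […], 90 min equilibration. Compound dissolved in DMSO and added cumulatively, 5 min per step. Where used, adenosine deaminase was preincubated 20 min, and basal force was taken after ADA addition. Developed tension given as % change over control. Mean ± SEM of six assays.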

Cavia porcellus [17] = species: Cavia porcellus; assay: Ionotropic Response to 8-Phenyltheophylline (10e-5 M)in Electrically driven Left atrium from Resperpine-Treated Guinea pigs at the concentration of 3 x 10E-5 M; assay type: functional, Cardiac atrium
Outline: (§5)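 Electrically driven left atrium from reserpine-treated guinea pigs, 29 °C, pH 7.5. Cumulative 8-phenyltheophylline concentration-effect curves were run without or with 3 × 10^-5 to 3 × 10^-4 M test compound (DMSO). Developed tension given as % variation from control. Mean ± SEM of four assays from four experiments; Student's t-test against the 8-phenyltheophylline-only atrium.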

Cavia porcellus [18] = species: Cavia porcellus; assay: Ionotropic Response to 8-Phenyltheophylline (3 x 10E-6 M) in Electrically driven Left atrium from Resperpine-Treated Guinea pigs at the concentration of 3 x 10E-5 M; assay type: functional, Cardiac atrium; outline: as §3
Cavia porcellus [19] = species: Cavia porcellus; assay: Inotropic effect in electrically driven left atrium from reserpine-treated guinea pigs at concentration of 3 x 10E-6 M; assay type: functional, Cardiac atrium; outline: as §4
Cavia porcellus [20] = species: Cavia porcellus; assay: as §2; assay type: functional; outline: as §1
Cavia porcellus [21] = species: Cavia porcellus; assay: Ionotropic Response to 8-Phenyltheophylline (10e-4 M) in Electrically driven Left atrium from Resperpine-Treated Guinea pigs at the concentration of 3 x 10E-5 M; assay type: functional, Cardiac atrium; outline: as §5
Cavia porcellus [22] = species: Cavia porcellus; assay: Ionotropic Response to 8-Phenyltheophylline (10E-4) in Electrically driven Left atrium from Resperpine-Treated Guinea pigs at the concentration of 3 x 10E-4 M; assay type: functional, Cardiac atrium; outline: as §5
Cavia porcellus [23] = species: Cavia porcellus; assay: Inotropic effect in electrically driven left atrium from reserpine-treated guinea pigs at concentration of 10E-6 M; assay type: functional, Cardiac atrium; outline: as §4
Adenosine receptor A1 = target: T1, Adenosine receptor A1 (Cavia porcellus, UniProt P47745); assay: Inhibition of [3H]-CHA binding to Adenosine A1 receptor in guinea pig heart
T1 sequence (P47745 whole entry): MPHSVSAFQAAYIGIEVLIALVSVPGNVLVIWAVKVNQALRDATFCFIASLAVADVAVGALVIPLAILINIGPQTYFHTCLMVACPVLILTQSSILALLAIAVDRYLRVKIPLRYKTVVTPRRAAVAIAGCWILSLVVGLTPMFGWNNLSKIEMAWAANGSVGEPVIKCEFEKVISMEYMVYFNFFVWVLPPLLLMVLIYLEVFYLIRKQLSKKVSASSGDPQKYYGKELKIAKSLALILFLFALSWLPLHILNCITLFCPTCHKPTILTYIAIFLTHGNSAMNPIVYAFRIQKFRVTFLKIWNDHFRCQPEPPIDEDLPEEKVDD
Outline: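 Guinea pig heart membranes prepared in 50 mM Tris-HCl pH 7.4 and pretreated with adenosine deaminase 2 IU/mL for 30 min at 37 °C. Incubated with 1 nM [3H]CHA, membranes from 15 mg tissue, 120 min at 23 °C. Bound ligand separated by GF/B filtration; nonspecific binding defined with (R)-PIA. Six concentrations tested in triplicate; IC50 by probit analysis.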

Cavia porcellus [24] = species: Cavia porcellus; assay: Ionotropic Response to 8-Phenyltheophylline (3 x 10E-6 M) in Electrically driven Left atrium from Resperpine-Treated Guinea pigs at the concentration of 3 x 10E-4 M; assay type: functional, Cardiac atrium; outline: as §3
Cavia porcellus [25] = species: Cavia porcellus; assay: Inotropic effect in electrically driven left atrium from reserpine-treated guinea pigs at concentration of 3 x 10E-4 M; assay type: functional, Cardiac atrium; outline: as §4
Cavia porcellus [26] = species: Cavia porcellus; assay: Inotropic effect in electrically driven left atrium from reserpine-treated guinea pigs at concentration of 10E-3 M; assay type: functional, Cardiac atrium; outline: as §4
Cavia porcellus [27] = species: Cavia porcellus; assay: Ionotropic Response to 8-Phenyltheophylline in Electrically driven Left atrium from Resperpine-Treated Guinea pigs at the concentration of 3 x 10E-5 M; assay type: functional, Cardiac atrium; outline: as §3
Cavia porcellus [28] = species: Cavia porcellus; assay: Ionotropic Response to 8-Phenyltheophylline (3 x 10E-5 M) in Electrically driven Left atrium from Resperpine-Treated Guinea pigs at the concentration of 10E-4 M; assay type: functional, Cardiac atrium; outline: as §3
Cavia porcellus [29] = species: Cavia porcellus; assay: Ionotropic Response to 8-Phenyltheophylline (3 x 10E-5 M) in Electrically driven Left atrium from Resperpine-Treated Guinea pigs at the concentration of 3 x 10E-5 M; assay type: functional, Cardiac atrium; outline: as §3
Cavia porcellus [30] = species: Cavia porcellus; assay: Inotropic effect in electrically driven left atrium from reserpine-treated guinea pigs at concentration of 10E-4 M; assay type: functional, Cardiac atrium; outline: as §4
Cavia porcellus [31] = species: Cavia porcellus; assay: Ionotropic Response to 8-Phenyltheophylline in Electrically driven Left atrium from Resperpine-Treated Guinea pigs at the concentration of 3 x 10E-4 M; assay type: functional, Cardiac atrium; outline: as §3
Cavia porcellus [32] = species: Cavia porcellus; assay: Inotropic effect in electrically driven left atrium from reserpine-treated guinea pigs at concentration of 3 x 10E-5 M; assay type: functional, Cardiac atrium; outline: as §4
Cavia porcellus [33] = species: Cavia porcellus; assay: Ionotropic Response to 8-Phenyltheophylline (10e-5 M) in Electrically driven Left atrium from Resperpine-Treated Guinea pigs at the concentration of 10E-4 M; assay type: functional, Cardiac atrium; outline: as §5
Cavia porcellus [34] = species: Cavia porcellus; assay: Ionotropic Response to 8-Phenyltheophylline (3 x 10E-5 M) in Electrically driven Left atrium from Resperpine-Treated Guinea pigs at the concentration of 3 x 10E-4 M; assay type: functional, Cardiac atrium; outline: as §3
Cavia porcellus [35] = species: Cavia porcellus; assay: Ionotropic Response to 8-Phenyltheophylline (10e-4 M) in Electrically driven Left atrium from Resperpine-Treated Guinea pigs at the concentration of 10E-4 M; assay type: functional, Cardiac atrium; outline: as §5
Cavia porcellus [36] = species: Cavia porcellus; assay: Ionotropic Response to 8-Phenyltheophylline (10E-5) in Electrically driven Left atrium from Resperpine-Treated Guinea pigs at the concentration of 3 x 10E-4 M; assay type: functional, Cardiac atrium; outline: as §5
Cavia porcellus [37] = species: Cavia porcellus; assay: Ionotropic Response to 8-Phenyltheophylline in Electrically driven Left atrium from Resperpine-Treated Guinea pigs at the concentration of 10E-4 M; assay type: functional, Cardiac atrium; outline: as §3

## CCOC(=O)c1cnc(N(C)C)nc1
Cavia porcellus [1]
  Variation: 0%
Cavia porcellus [2]
  Variation: 1.19%
Cavia porcellus [3]
  Variation: 4.76%
Cavia porcellus [4]
  Variation: 14.81%
Cavia porcellus [5]
  Variation: 7.43%
Cavia porcellus [6]
  Variation: 9.03%
Cavia porcellus [7]
  Variation: 18.51%
Cavia porcellus [8]
  Variation: 11.11%
Cavia porcellus [9]
  Variation: -59.61%
Cavia porcellus [10]
  Variation: 5.55%
Cavia porcellus [11]
  Variation: 3.71%
Cavia porcellus [12]
  Variation: 0%
Cavia porcellus [13]
  Variation: 11.04%
Cavia porcellus [14]
  Variation: 11.71%

## COC(=O)c1cnc(N(C)C)nc1Cc1ccccc1
Cavia porcellus [1]
  Variation: 0%
Cavia porcellus [15]
  Variation: -4.34%
Cavia porcellus [2]
  Variation: 0%
Cavia porcellus [16]
  Variation: 7.45%
Cavia porcellus [17]
  Variation: 11%
Cavia porcellus [18]
  Variation: 8.79%
Cavia porcellus [19]
  Variation: 4.85%
Cavia porcellus [3]
  Variation: 5.83%
Cavia porcellus [4]
  Variation: -55.15%
Cavia porcellus [20]
  Variation: -8.03%
Cavia porcellus [21]
  Variation: 20.2%
Cavia porcellus [22]
  Variation: -6.66%
Cavia porcellus [23]
  Variation: 0%
Cavia porcellus [6]
  Variation: -13.54%
Adenosine receptor A1
  IC50: 21.3 µM
Cavia porcellus [24]
  Variation: -28.9%
Cavia porcellus [7]
  Variation: -100%
Cavia porcellus [25]
  Variation: -48.3%
Cavia porcellus [26]
  Variation: -100%
Cavia porcellus [27]
  Variation: -6.66%
Cavia porcellus [28]
  Variation: 2.72%
Cavia porcellus [29]
  Variation: 14.9%
Cavia porcellus [8]
  Variation: -16.06%
Cavia porcellus [9]
  Variation: -100%
Cavia porcellus [10]
  Variation: 8.97%
Cavia porcellus [30]
  Variation: -14.2%
Cavia porcellus [31]
  Variation: -33.52%
Cavia porcellus [32]
  Variation: -5.21%
Cavia porcellus [33]
  Variation: -3.33%
Cavia porcellus [34]
  Variation: -11%
Cavia porcellus [35]
  Variation: 19%
Cavia porcellus [11]
  Variation: 0%
Cavia porcellus [12]
  Variation: 0%
Cavia porcellus [36]
  Variation: -22.2%
Cavia porcellus [13]
  Variation: -6.54%
Cavia porcellus [14]
  Variation: -55.28%
Cavia porcellus [37]
  Variation: -9.37%
